Data set [1] concerns RAW264.7. Put plainly: Antiinflammatory activity in TNFalpha-stimulated mouse RAW264.7 cells assessed as PGJ level at 1 uM after 20 hrs by ELISA. The data set is classed as functional. In short, it runs like this: (§1)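 Mouse RAW264.7 macrophages were grown in DMEM with 10% FBS and passaged by scraping without trypsin. Cells were seeded at 50,000 per well in DMEM+FCS with TNFα (10 nM) and incubated 20 hrs at 37°C, 5% CO2. Medium was then changed to serum-free DMEM, cells were treated for 2 hrs, and PGJ in the medium was measured by ELISA. DMSO was the vehicle control.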

Data set [2] relates to RAW264.7. Put plainly: Antiinflammatory activity in TNFalpha-stimulated mouse RAW264.7 cells assessed as PGJ level at 10 uM after 20 hrs by ELISA. The data set is classed as functional. In short, it runs like this: as §1
In general terms: ELISA stands for enzyme-linked immunosorbent assay.

The subject of data set [3] is RAW264.7. The data set can be described thus: Antiinflammatory activity in TNFalpha-stimulated mouse RAW264.7 cells assessed as PGJ level at 0.3 uM after 20 hrs by ELISA. In kind it is functional. In short, it runs like this: as §1
The test system of data set [4] is RAW264.7. Put plainly: Antiinflammatory activity in TNFalpha-stimulated mouse RAW264.7 cells assessed as PGJ level at 3 uM after 20 hrs by ELISA. The data set is classed as functional. In outline:
as §1

The subject of data set [5] is RAW264.7. Put plainly: Antiinflammatory activity in TNFalpha-stimulated mouse RAW264.7 cells assessed as cell count at 0.3 uM after 20 hrs relative to control. The data set is classed as functional. In outline:
(§2)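 RAW264.7 cells were kept in DMEM/10% FBS and subcultured by scraping. They were plated at 50,000 per well with TNFα (10 nM) for 20 hrs at 37°C, 5% CO2, then switched to serum-free DMEM for 2 hrs of treatment. Cell numbers were compared with the vehicle control.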

The test system of data set [6] is RAW264.7. Put plainly: Antiinflammatory activity in TNFalpha-stimulated mouse RAW264.7 cells assessed as reduction in cell count at 1 uM after 20 hrs relative to control. On the set-up: scale not given: the % may be the effect or the level left. The data set is classed as functional. In short, it runs like this:
as §2

In data set [7] the test system is RAW264.7. Put plainly: Antiinflammatory activity in TNFalpha-stimulated mouse RAW264.7 cells assessed as reduction in cell count at 3 uM after 20 hrs relative to control. In kind it is functional. Further details: scale not given: the % may be the effect or the level left. In outline: as §2
Data set [8] deals with RAW264.7. The data set can be described thus: Antiinflammatory activity in TNFalpha-stimulated mouse RAW264.7 cells assessed as reduction in cell count at 10 uM after 20 hrs relative to control. On the set-up: scale not given: the % may be the effect or the level left. In kind it is functional. In short, it runs like this:
as §2

The test system of data set [9] is RAW264.7. Put plainly: Cytotoxicity in mouse RAW264.7 cells assessed as decrease in cell viability at 0.3 to 10 uM after 20 hrs. In kind it is cell-based. Conditions: raw264.7, 20 h.
Data set [10] has as its system RAW264.7. Put plainly: Antiinflammatory activity in TNFalpha-stimulated mouse RAW264.7 cells assessed as reduction in cell count at 0.3 uM after 20 hrs relative to control. In kind it is functional. Further details: scale not given: the % may be the effect or the level left. In short, it runs like this: as §2
For data set [11], the system named is RAW264.7. The data set can be described thus: Antiinflammatory activity in TNFalpha-stimulated mouse RAW264.7 cells assessed as PGJ level at 0.5 uM after 20 hrs by ELISA. The data set is classed as functional. In outline:
as §1

Data set [12] concerns Mus musculus. Put plainly: Antiinflammatory activity in mouse peritonitis model assessed as accumulation of PGJ per 10^3 peritoneal cells at 0.3 to 20 mg/kg, po after 3 hrs by ELISA. The data set is classed as functional, organism-based. In outline:
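Mice were dosed by mouth in safflower oil (0.3–20 mg/kg); the safflower oil vehicle served as control. After 30 min they received 1 ml of 8% thioglycollate medium i.p. Peritoneal cells were harvested, cultured for 18 hrs, and PGJ in the medium was measured by ELISA. N=4.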

Data set [13] concerns Mus musculus. The data set can be described thus: Antiinflammatory activity in po dosed mouse peritonitis model assessed as inhibition of thiglycollate-induced migration of leukocytes into the peritoneal cavity administered 30 mins prior to thiglycollate-challenge. The data set is classed as functional. In outline: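 Oral doses of 0.3–20 mg/kg in safflower oil were given to mice; controls received safflower oil. Thirty minutes later, 1 ml of sterile-filtered 8% thioglycollate medium was injected i.p. After 3 hrs, peritoneal cells were harvested, erythrocytes were lysed for 2 min, cells were resuspended in PBS/BSA, and differential leukocyte counts were made. N=8.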

The subject of data set [14] is RAW264.7. The data set can be described thus: Antiinflammatory activity in TNFalpha-stimulated mouse RAW264.7 cells assessed as PGJ level at 2.5 uM after 20 hrs by ELISA. In kind it is functional. In short, it runs like this:
as §1

In data set [15] the test system is RAW264.7. Put plainly: Antiinflammatory activity in TNFalpha-stimulated mouse RAW264.7 cells assessed as PGJ level at 5 uM after 20 hrs by ELISA. In kind it is functional. In outline:
as §1

Active and inactive are the calls of the source. The rule behind the calls is not given here.

Turning to `CCCCC/C=C\C/C=C\CCCCCCCC(=O)N[C@H](C)C(=O)O`, the Activity in [1] is 18 pg/mL; in [2], 1580 pg/mL; in data set [3] it was under 16 pg/mL; in data set [4] it was 233 pg/mL; in data set [5], 136%; in [6] it was 65.9%. Besides, the Activity is on record as 33.9% in data set [7], 30.5% in data set [8] and “Non-toxic” in [9].
Regarding `CCCCC/C=C\C/C=C\CCCCCCCC(=O)N[C@@H](C)C(=O)O`, the Activity is under 16 pg/mL in [1]; 30.3 pg/mL in [2]; under 16 pg/mL in data set [3]; under 16 pg/mL in [4]; 74.3% in [6]; 68.5% in [7]. For the same compound, the Activity in data set [8] is recorded as 55.5%; in data set [9] it was “Non-toxic”; in data set [10], 55.6%.
Turning to `CCCCC/C=C\C/C=C\C/C=C\C/C=C\CCCC(=O)NCC(=O)O` [ARACHIDONOYL GLYCINE], the Activity in data set [1] is under 16 pg/mL; in data set [2], 6847 pg/mL.
For the compound `CCCCC/C=C\C/C=C\CCCCCCCC(=O)NCC(=O)O` [LINOLEOYL GLYCINE], the Activity in [11] was under 16 pg/mL; in data set [1], 177 pg/mL; in data set [14], 1843 pg/mL; in data set [15] it was 3907 pg/mL; in data set [2] it was 7315 pg/mL. Besides, the result in data set [12] was Active. Also, in data set [13], the ED50 (as a rule, the dose at which the effect has come halfway, by size or by number of responders) was under 0.3 mg/kg.
